APJ antagonist – antagonists of human apelin receptor APJ, primary screen, CHO-K1 cells, beta-arrestin complementation, luminescence | 0.32% of 330,000 active | inhibition, % at 20 µM;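 active means inhibition above about 40% at 20 µM, limit read from the data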;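 further: cells challenged with 10 nM apelin-13 agonist together with compound; plate controls were apelin-13 plus DMSO wells for no effect and DMSO wells lacking apelin-13 for full effect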
CXCR6 block – CXCR6 receptor inhibitors, primary screen, cell-based, beta-arrestin, luminescence, CHO-K1 PathHunter, 1536-well; C-X-C chemokine receptor type 6 (Homo sapiens), O00574; inhibition, % at 20 µM; 0.36% of 360,000 active; in the data active means inhibition above about 34%, passing the limit was not always enough;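 further: antagonist mode with CXCL16 agonist at 10 nM final; 0% = 10 nM CXCL16 with DMSO and 100% = unstimulated wells without agonist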
CCR6 antagonist – CCR6 receptor antagonists, primary screen, cell-based, CHO-K1, luminescence, beta-arrestin, uHTS; C-C chemokine receptor type 6 (Homo sapiens), P51684; CHO-K1 CCR6 PathHunter beta-arrestin, CCL20-stimulated; inhibition, % at 20 µM; 0.49% of 340,000 active;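 active means compounds whose inhibition of the agonist-driven luminescence signal at 20 µM reaches about 50%, limit read from the data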;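 further: cells stimulated with CCL20 at 14 nM final; plate controls were DMSO with CCL20 for no effect and DMSO without agonist for full effect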
APOBEC3A inh – APOBEC3A ssDNA deaminase inhibitors, primary screen, selectivity assay for APOBEC3G inhibitor project, biochemical, FAM/TAMRA oligo cleavage fluorescence; DNA dC->dU-editing enzyme APOBEC-3A (Homo sapiens), P31941; recombinant A3A, FAM/TAMRA ssDNA deamination fluorescence; inhibition, % at 20 µM; 0.41% of 330,000 active; AID 493011, 2011;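 active means at least 40% inhibition at 20 µM here, with at most 30% in a related deaminase screen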;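 further: plate controls were A3A with DMSO for no effect and wells lacking A3A enzyme for full effect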
A3G deaminase – APOBEC3G DNA deaminase inhibitors, primary screen, biochemical, fluorescence, single-stranded DNA substrate, uHTS | AID 493012, 2011 | inhibition, % at 20 µM | recombinant A3G, ssDNA deamination FAM/TAMRA fluorescence | 0.28% of 330,000 active | DNA dC->dU-editing enzyme APOBEC-3G (Homo sapiens), Q9HC16;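 active means inhibition of at least 40% at 20 µM, with no more than 30% in the related APOBEC3A deaminase screen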;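 further: plate controls were DMSO wells with A3G for no effect and wells lacking A3G enzyme for full effect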
Target sequence (Q9HC16 whole entry, looked up): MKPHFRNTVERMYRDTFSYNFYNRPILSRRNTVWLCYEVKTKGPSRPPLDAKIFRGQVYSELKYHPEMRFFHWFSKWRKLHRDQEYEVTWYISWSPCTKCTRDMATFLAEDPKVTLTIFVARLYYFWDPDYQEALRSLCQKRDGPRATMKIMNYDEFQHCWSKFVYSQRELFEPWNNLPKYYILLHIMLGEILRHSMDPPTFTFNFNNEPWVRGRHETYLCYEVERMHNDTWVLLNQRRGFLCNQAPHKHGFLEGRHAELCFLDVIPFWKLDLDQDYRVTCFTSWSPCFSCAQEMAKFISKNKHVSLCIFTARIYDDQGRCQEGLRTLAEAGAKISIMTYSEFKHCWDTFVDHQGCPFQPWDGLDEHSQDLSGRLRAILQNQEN
APJ ag – agonists of human apelin receptor APJ, primary screen, CHO-K1 cells, PathHunter beta-arrestin, luminescence; P35414; 0% DMSO wells, 100% apelin; activation, % at 20 µM; 0.11% of 330,000 active; AID 2520, 2010;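 active means activation more than six SD over the plate average, tested at 20 µM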;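 further: 0% = DMSO alone and 100% = apelin-13 at 10 nM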
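Assay system: engineered CHO-K1 APJ arrestin reporter cells; Amount: 1000 CHO-K1 reporter cells seeded per well; Dosing: one dose, 20 µM compound, 1% DMSO; Times: compound stimulation 90 min at 25 °C, detection 60 min; Measured by: luminescent beta-gal fragment complementation, chemiluminescent substrate; Read-out: APJ–arrestin association signal; Controls: DMSO vs Apelin-13 10 nM.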
APJ antag confirm – APJ antagonists blocking beta-arrestin recruitment, confirmation, cell-based, luminescence, single concentration, uHTS hits; shares compounds with APJ antagonist; antagonist mode; inhibition, % at 20 µM; 66% of 950 active; AID 2766, 2010; in the data active means inhibition above about 50%
A3G conf – APOBEC3G deaminase inhibitor retest, confirmation, biochemical, fluorescence, single-stranded DNA substrate, single concentration | shares compounds with A3G deaminase | recombinant A3G ssDNA deaminase, UDG/FAM-TAMRA fluorescence | inhibition, % at 20 µM | 72% of 890 active | AID 493152, 2011;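 active means inhibition reaching a set limit in any replicate at 20 µM, the limit being 80% of the first screen's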
UDG ctr A3G – E. coli UDG inhibitors, confirmation, counter-screen for APOBEC3G inhibitor project, biochemical, single concentration, fluorescence, FAM/TAMRA oligo | AID 504715, 2011 | shares compounds with A3G deaminase | inhibition, % at 20 µM | 710 tested, under 10 active | UDG counterscreen;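 active means compounds giving 40% or more inhibition at 20 µM in any one of the three replicates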;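 further: plate controls were DMSO wells with UDG and oligo for no effect and DMSO wells lacking both for full effect; inhibitors lower the FAM signal released by uracil excision and alkaline cleavage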
CXCR6 antag conf – CXCR6 receptor antagonists, confirmation, cell-based, single concentration, beta-arrestin, luminescence; shares compounds with CXCR6 block; inhibition, % at 20 µM; 65% of 700 active; CHO-K1 CXCR6 PathHunter beta-arrestin;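 active means mean inhibition over four retests above 40%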;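 further: receptor stimulated with 10 nM CXCL16 agonist; beta-galactosidase fragment complementation upon beta-arrestin recruitment to receptor; plate controls were CXCL16 plus DMSO for no effect and DMSO without CXCL16 for full effect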
Numbers without * were called inactive; x = not tested or not shown. In the library only some 1.4% were active in any assay of this set; here they are far more common.

SMILES	APJ antagonist	CXCR6 block	CCR6 antagonist	APOBEC3A inh	A3G deaminase	APJ ag	APJ antag confirm	CXCR6 antag conf	others
COC(=O)c1ccc(C)c(-n2c(=O)n(Cc3ccccc3)c(=O)c3[nH]cnc32)c1	61*	66*	64*	-1	-6	-9	122*	49*
CCN1CCN(c2ncnc3sc(C)c(-c4ccccc4)c23)CC1	-14	-4	17	1	0	-2	x	x
COc1cc2cc(C(=O)N3CCOCC3)cc(-c3ccc(C)cc3)c2cc1OC	5	-3	12	1	-5	2	x	x
Oc1cccc2ccc(/C=C/c3c(F)cccc3Cl)nc12	44*	47*	56*	-2	-6	-7	32	58*
CC1C(=O)Nc2ccccc2N1C(=O)C1CC1 (stereo unspecified)	-5	4	-9	-1	-6	1	x	x
CC(=O)Nc1cc(C(=O)OCC(=O)c2ccc(Cl)cc2Cl)ccc1C	52*	6	12	-1	-5	-7	25	x
Oc1c(C(c2ccccc2Cl)N2CCCC2)ccc2cccnc12 (stereo unspecified)	56*	24	43	5	-4	-7	56*	x
CN(CCO)c1cc(Sc2nc3ccccc3s2)c2nonc2c1[N+](=O)[O-]	97*	99*	113*	-13	14	-9	107*	109*
C=CCSc1nc2sc3c(c2c(=O)[nH]1)CC(C)(CC)OC3 (stereo unspecified)	-4	-10	12	-2	-7	0	x	x
COc1ccc2c(c1)c(CCNNC(=O)C(C)(C)C)c(C)n2C(=O)c1ccc(Cl)cc1	-78	8	18	2	-1	2	x	x
CCCNC(=O)C1(C)CCCN(Cc2ccccc2N(C)C)C1 (stereo unspecified)	x	10	x	x	x	x	x	x
CC1CC(C)CN(CCCNC(=O)C2CCN(c3ncnc4c3sc3cccc(F)c34)CC2)C1 (stereo unspecified)	11	x	x	4	-4	-5	x	x
COc1ccccc1C(=O)NNC(=S)NC(=O)c1cccs1	42*	53*	x	-4	-6	-6	68*	58*
CCC1CCCCN1S(=O)(=O)c1ccc(NC(=O)c2nc(S(C)(=O)=O)ncc2Cl)cc1 (stereo unspecified)	60*	88*	98*	-3	-4	-7	92*	82*
CC12CC(NC(=O)N1c1cccc(C(=O)N3CCCCC3)c1)c1ccccc1O2 (stereo unspecified)	9	0	17	-7	-9	7	x	x
Cc1ccccc1NC(=S)NNc1ncc(C(F)(F)F)cc1Cl	45*	45*	70*	3	3	-8	70*	53*
C=CCn1c(=O)c2c(nc3n2CC(C)CN3c2cccc(OC)c2)n(C)c1=O (stereo unspecified)	48*	49*	59*	-4	-9	-8	77*	51*
Cn1c(=O)n(C)c2cc([N+](=O)[O-])c(N3CCN(C(=O)c4cccc(F)c4)CC3)cc21	17	18	22	-2	-11	-5	x	x
O=C1CSC(=S)N1/N=C/c1c(F)cccc1F	-13	-9	-4	-3	-8	6	x	x
